# Measured values: ChEMBL document CHEMBL1795332, “Renin inhibitors for the treatment of hypertension: design and optimization of a novel series of pyridone-substituted piperidines” (Bioorg Med Chem Lett, 2011)
# How the values were obtained:
# CYP3A4 [1] = target: T1, CYP3A4 (Homo sapiens, UniProt P08684); assay: Reversible inhibition of CYP3A4 assessed as conversion of testosterone to 6-beta-hydroxytestosterone at 10 uM relative to control; type: ADME; conditions: probe testosterone
# CYP3A4 [2] = target: T1, CYP3A4; assay: Time dependent inhibition of CYP3A4 assessed as conversion of testosterone to 6-beta-hydroxytestosterone at 10 uM relative to control; type: ADME; conditions: probe testosterone
# Procedure, shortened: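 Rate of CYP3A4 conversion of testosterone (250 μM) to 6-β-hydroxytestosterone measured before and after a 30 min incubation with compound at 10 μM (in DMSO). Difference expressed as % loss.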
# Renin [3] = target: T2, Renin (Homo sapiens, UniProt P00797); assay: Inhibition of human recombinant renin using Q-FRET substrate after 3 hrs by fluorescence assay
# T2 sequence (P00797 whole entry): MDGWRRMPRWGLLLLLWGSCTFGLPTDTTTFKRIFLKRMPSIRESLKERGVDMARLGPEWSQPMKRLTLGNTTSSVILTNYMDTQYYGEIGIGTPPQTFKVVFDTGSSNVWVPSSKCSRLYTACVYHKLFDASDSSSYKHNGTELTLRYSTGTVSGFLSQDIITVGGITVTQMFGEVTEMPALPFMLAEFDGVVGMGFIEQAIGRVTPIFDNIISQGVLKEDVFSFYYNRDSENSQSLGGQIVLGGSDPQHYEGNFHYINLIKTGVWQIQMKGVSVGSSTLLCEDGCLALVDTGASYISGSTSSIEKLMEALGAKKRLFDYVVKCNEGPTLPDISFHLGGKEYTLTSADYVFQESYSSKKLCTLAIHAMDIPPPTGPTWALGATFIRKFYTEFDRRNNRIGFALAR
# Renin [4] = target: T2, Renin; assay: Inhibition of renin in human plasma using Q-FRET substrate pretreated for 10 mins before substrate addition measured after 1 hr
# [5] = Oral bioavailability in Sprague-Dawley rat at 3 mg/kg; type: ADME, organism-based; conditions: in vivo
# [6] = target: Voltage-gated inwardly rectifying potassium channel KCNH2 (Homo sapiens, UniProt Q12809); assay: Inhibition of human ERG
# Canis familiaris [7] = assay: Cardiotoxicity in anesthetized, vagotomized and ventilated Mongrel dog assessed as prolongation of QTc intervals at 10 mg/kg, iv after 1.5 hrs relative to baseline; type: toxicity, organism-based, Canis lupus familiaris; parameters: dose 10 mg/kg, route intravenous; conditions: in vivo
# Procedure, shortened: (§1)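 Anesthetized, vagotomized, ventilated mongrel dogs received an iv infusion of 10 mpk over 1.5 h. QTc, PR and QRS intervals were recorded as percentage change from baseline, and plasma concentration (µM) was measured.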
# Canis familiaris [8] = assay: Cardiotoxicity in anesthetized, vagotomized and ventilated Mongrel dog assessed as prolongation of QRS intervals at 10 mg/kg, iv after 1.5 hrs relative to baseline; type: toxicity, organism-based, Canis lupus familiaris; parameters: dose 10 mg/kg, route intravenous; conditions: in vivo; procedure, shortened: as §1
# Canis familiaris [9] = assay: Cardiotoxicity in anesthetized, vagotomized and ventilated Mongrel dog assessed as prolongation of PR intervals at 10 mg/kg, iv after 1.5 hrs relative to baseline; type: toxicity, organism-based, Canis lupus familiaris; parameters: dose 10 mg/kg, route intravenous; conditions: in vivo; procedure, shortened: as §1
# Rattus norvegicus [10] = assay: Cardiotoxicity in cardiac electrophysiology rat model assessed as prolongation of QRS intervals at 10 mg/kg, iv after 0.5 hrs relative to baseline; type: toxicity, organism-based, Heart; parameters: dose 10 mg/kg, route intravenous; conditions: in vivo
# Procedure, shortened: (§2)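 Rat electrophysiology model dosed at 10 mpk over 0.5 h. PR and QRS prolongation expressed as percentage change from baseline; plasma concentration (µM) recorded.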
# [11] = target: Voltage-dependent L-type calcium channel subunit alpha-1C (Homo sapiens, UniProt Q13936); assay: Inhibition of human Cav1.2
# Rattus norvegicus [12] = assay: Cardiotoxicity in cardiac electrophysiology rat model assessed as prolongation of PR intervals at 10 mg/kg, iv after 0.5 hrs relative to baseline; type: toxicity, organism-based, Heart; parameters: dose 10 mg/kg, route intravenous; conditions: in vivo; procedure, shortened: as §2
# [13] = Oral bioavailability in Sprague-Dawley rat at 30 mg/kg; type: ADME, organism-based; conditions: in vivo
# [14] = target: Sodium channel protein type 5 subunit alpha (Homo sapiens, UniProt Q14524); assay: Inhibition of human Nav1.5
# [15] = Plasma concentration in anesthetized, vagotomized and ventilated Mongrel dog at 10 mg/kg, iv after 1.5 hrs; type: ADME, organism-based, Canis lupus familiaris; parameters: dose 10 mg/kg, route intravenous; procedure, shortened: as §1
# [16] = Plasma concentration in cardiac electrophysiology rat model at 10 mg/kg, iv after 0.5 hrs; type: ADME, organism-based; parameters: dose 10 mg/kg, route intravenous; procedure, shortened: as §2
# [17] = Solubility of the compound in water; type: physicochemical; conditions: buffer
# [18] = AUC in cynomolgus monkey at 3 mg/kg, po; type: ADME, organism-based, Macaca fascicularis; parameters: dose 3 mg/kg, route oral; conditions: plasma
# Liver microsomes [19] = assay: Covalent binding in human liver microsomes assessed per mg of protein at 10 uM after 60 mins in absence of NADPH; type: ADME, Microsome; conditions: 1 h
# Procedure, shortened: (§3)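 Test compound at 10 μM was incubated for 60 min (n = 3) with human liver microsomes at 1 mg protein/mL, with or without 1 mM NADPH. Covalent binding reported as pmole eq/mg at 1 h.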
# [20] = AUC in Sprague-Dawley rat at 20 mg/kg, po; type: ADME, organism-based; parameters: dose 20 mg/kg, route oral; conditions: plasma
# [21] = Half life in cynomolgus monkey at 3 mg/kg, po and 1 mg/kg, iv; type: ADME, organism-based, Macaca fascicularis; conditions: in vivo
# [22] = Volume of distribution at steady state in Beagle dog at 3 mg/kg, po and 1 mg/kg, iv; type: ADME, organism-based, Canis lupus familiaris; conditions: in vivo, read-out: Vdss
# Rattus norvegicus [23] = assay: Antihypertensive activity in double transgenic rat model assessed as reduction of blood pressure at 10 mg/kg, po; type: functional
# [24] = Half life in Beagle dog at 3 mg/kg, po and 1 mg/kg, iv; type: ADME, organism-based, Canis lupus familiaris; conditions: in vivo
# [25] = Clearance in cynomolgus monkey at 3 mg/kg, po and 1 mg/kg, iv; type: ADME, organism-based, Macaca fascicularis; conditions: in vivo
# [26] = Oral bioavailability in Beagle dog at 3 mg/kg; type: ADME, organism-based, Canis lupus familiaris; conditions: in vivo
# Cytochrome P450 3A4 [27] = target: T3, Cytochrome P450 3A4 (Homo sapiens, UniProt P08684); assay: Time dependent inhibition of CYP3A4 assessed as conversion of testosterone to 6-beta-hydroxytestosterone; type: ADME
# Procedure, shortened: (§4)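 Time-dependent CYP3A4 inhibition (testosterone to 6-β-hydroxytestosterone).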
# Liver microsomes [28] = assay: Covalent binding in human liver microsomes assessed per mg of protein at 10 uM after 60 mins in presence of NADPH; type: ADME, Microsome; conditions: 1 h; procedure, shortened: as §3
# [29] = Volume of distribution at steady state in cynomolgus monkey at 3 mg/kg, po and 1 mg/kg, iv; type: ADME, organism-based, Macaca fascicularis; conditions: in vivo, read-out: Vdss
# Rattus norvegicus [30] = assay: Antihypertensive activity in double transgenic rat model assessed as duration in reduction of blood pressure at 10 mg/kg, po; type: functional
# [31] = Half life in Sprague-Dawley rat at 20 mg/kg, po and 5 mg/kg, iv; conditions: in vivo
# Cytochrome P450 3A4 [32] = target: T3, Cytochrome P450 3A4; assay: Reversible inhibition of CYP3A4 assessed as conversion of testosterone to 6-beta-hydroxytestosterone; type: ADME
# [33] = Oral bioavailability in cynomolgus monkey at 3 mg/kg; type: ADME, organism-based, Macaca fascicularis; conditions: in vivo
# [34] = Volume of distribution at steady state in Sprague-Dawley rat at 20 mg/kg, po and 5 mg/kg, iv; conditions: in vivo, read-out: Vdss
# [35] = Clearance in Beagle dog at 3 mg/kg, po and 1 mg/kg, iv; type: ADME, organism-based, Canis lupus familiaris; conditions: in vivo
# Cytochrome P450 3A4 [36] = target: T3, Cytochrome P450 3A4; assay: Time dependent inhibition of CYP3A4 assessed as conversion of testosterone to 6-beta-hydroxytestosterone preincubated for 30 mins; type: ADME; procedure, shortened: as §4
# [37] = Oral bioavailability in Sprague-Dawley rat at 20 mg/kg; type: ADME, organism-based; conditions: in vivo
# [38] = Clearance in Sprague-Dawley rat at 20 mg/kg, po and 5 mg/kg, iv; conditions: in vivo
# [39] = AUC in Beagle dog at 3 mg/kg, po; type: ADME, organism-based, Canis lupus familiaris; parameters: dose 3 mg/kg, route oral; conditions: plasma
# Voltage-gated inwardly rectifying potassium channel KCNH2, sequence (Q12809 whole entry): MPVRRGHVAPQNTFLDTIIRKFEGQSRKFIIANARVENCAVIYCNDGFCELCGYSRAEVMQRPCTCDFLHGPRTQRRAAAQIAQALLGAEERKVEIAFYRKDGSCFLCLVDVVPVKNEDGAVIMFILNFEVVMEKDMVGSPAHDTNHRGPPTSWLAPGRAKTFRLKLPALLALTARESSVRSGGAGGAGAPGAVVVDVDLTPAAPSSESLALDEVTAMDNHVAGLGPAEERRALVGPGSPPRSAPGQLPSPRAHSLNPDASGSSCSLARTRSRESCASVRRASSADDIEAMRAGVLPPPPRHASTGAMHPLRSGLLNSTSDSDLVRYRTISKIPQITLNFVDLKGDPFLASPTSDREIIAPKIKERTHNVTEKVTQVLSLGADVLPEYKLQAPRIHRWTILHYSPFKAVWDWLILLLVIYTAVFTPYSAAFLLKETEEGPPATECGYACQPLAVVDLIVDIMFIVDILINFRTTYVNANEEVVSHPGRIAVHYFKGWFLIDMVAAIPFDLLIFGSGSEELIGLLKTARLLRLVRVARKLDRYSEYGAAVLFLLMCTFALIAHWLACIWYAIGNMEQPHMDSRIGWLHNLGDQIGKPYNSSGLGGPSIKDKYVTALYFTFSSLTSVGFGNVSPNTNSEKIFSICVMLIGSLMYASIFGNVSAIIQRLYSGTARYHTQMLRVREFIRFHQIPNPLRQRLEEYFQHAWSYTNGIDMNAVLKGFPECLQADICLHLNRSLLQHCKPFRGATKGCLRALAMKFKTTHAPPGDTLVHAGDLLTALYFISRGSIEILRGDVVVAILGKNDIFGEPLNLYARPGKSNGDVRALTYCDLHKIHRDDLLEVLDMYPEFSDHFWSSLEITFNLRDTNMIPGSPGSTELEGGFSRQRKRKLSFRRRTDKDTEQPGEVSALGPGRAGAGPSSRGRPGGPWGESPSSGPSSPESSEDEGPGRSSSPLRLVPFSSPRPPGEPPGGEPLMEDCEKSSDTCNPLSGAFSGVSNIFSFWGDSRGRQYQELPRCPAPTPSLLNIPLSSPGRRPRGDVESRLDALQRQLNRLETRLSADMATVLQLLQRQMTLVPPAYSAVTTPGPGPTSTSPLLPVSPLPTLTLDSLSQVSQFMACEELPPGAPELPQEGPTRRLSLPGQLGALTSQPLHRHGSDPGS
# T1 sequence (P08684 whole entry): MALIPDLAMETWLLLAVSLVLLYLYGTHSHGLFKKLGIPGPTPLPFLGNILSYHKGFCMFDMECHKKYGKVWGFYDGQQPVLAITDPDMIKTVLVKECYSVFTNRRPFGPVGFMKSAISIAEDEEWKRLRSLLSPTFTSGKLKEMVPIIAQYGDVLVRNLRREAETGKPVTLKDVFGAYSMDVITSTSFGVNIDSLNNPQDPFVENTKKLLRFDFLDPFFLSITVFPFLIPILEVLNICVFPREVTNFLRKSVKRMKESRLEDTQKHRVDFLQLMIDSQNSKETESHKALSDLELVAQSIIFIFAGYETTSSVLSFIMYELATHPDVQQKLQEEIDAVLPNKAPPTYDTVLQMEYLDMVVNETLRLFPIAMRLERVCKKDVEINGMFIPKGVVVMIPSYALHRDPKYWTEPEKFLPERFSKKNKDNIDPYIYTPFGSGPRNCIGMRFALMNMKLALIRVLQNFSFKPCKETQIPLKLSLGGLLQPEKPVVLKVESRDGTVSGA
# T3 sequence (P08684 whole entry): as above
# Voltage-dependent L-type calcium channel subunit alpha-1C, sequence (Q13936 whole entry): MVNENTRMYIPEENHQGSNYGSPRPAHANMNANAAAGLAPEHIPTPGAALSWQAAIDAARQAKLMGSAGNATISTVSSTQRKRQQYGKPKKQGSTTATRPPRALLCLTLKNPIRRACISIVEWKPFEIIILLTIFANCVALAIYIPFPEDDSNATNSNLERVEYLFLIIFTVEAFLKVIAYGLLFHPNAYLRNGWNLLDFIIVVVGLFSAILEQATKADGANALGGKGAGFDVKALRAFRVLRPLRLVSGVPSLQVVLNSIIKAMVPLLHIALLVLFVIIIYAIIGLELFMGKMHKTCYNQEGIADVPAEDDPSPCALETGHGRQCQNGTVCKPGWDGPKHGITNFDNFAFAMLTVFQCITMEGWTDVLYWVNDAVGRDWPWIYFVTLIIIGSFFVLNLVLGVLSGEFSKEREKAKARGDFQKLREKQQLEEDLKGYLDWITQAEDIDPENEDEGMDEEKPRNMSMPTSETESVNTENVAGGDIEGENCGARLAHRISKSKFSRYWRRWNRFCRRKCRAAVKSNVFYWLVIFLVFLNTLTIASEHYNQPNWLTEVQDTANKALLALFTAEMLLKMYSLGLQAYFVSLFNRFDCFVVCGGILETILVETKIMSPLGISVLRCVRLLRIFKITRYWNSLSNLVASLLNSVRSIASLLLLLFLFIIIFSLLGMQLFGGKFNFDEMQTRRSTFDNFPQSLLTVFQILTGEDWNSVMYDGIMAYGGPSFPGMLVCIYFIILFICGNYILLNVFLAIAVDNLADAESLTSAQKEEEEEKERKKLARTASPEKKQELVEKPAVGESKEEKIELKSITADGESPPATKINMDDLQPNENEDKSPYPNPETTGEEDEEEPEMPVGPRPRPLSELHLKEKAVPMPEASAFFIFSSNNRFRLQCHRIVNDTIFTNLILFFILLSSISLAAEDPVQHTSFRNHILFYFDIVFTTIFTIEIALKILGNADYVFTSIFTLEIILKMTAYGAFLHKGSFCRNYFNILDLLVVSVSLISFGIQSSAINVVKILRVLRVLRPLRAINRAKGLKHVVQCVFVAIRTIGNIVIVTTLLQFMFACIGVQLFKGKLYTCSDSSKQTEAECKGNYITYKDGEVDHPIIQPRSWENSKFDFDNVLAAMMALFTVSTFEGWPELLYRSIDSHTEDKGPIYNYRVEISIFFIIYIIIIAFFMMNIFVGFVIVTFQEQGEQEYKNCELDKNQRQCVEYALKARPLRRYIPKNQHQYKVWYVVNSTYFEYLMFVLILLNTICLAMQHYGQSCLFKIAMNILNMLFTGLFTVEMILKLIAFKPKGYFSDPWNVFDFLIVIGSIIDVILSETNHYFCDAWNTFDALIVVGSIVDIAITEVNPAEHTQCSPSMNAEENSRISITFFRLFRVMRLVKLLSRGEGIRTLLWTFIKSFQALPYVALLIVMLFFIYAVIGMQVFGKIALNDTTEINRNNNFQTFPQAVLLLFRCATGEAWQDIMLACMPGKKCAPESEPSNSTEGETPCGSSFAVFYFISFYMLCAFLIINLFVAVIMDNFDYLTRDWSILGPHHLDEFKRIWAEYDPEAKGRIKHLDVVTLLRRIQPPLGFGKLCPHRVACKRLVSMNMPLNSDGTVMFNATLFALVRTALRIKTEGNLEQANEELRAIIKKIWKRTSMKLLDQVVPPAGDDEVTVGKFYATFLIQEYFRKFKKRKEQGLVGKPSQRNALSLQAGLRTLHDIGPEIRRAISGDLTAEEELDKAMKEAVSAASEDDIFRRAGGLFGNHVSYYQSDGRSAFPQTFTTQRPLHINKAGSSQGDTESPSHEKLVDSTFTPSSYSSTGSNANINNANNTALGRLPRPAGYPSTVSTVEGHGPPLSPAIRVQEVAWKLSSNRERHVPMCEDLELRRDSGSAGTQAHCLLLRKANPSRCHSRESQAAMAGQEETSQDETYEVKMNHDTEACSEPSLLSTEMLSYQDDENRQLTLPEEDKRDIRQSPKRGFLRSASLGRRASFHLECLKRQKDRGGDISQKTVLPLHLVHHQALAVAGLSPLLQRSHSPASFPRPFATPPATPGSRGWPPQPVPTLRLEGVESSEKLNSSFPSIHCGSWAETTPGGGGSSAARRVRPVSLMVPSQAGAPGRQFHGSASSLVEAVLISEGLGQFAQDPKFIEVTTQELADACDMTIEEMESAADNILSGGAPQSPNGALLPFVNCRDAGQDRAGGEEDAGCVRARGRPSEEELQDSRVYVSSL
smiles,measurement,setting,value
Cn1ccc([C@H]2CCNC[C@@H]2C(=O)N(Cc2cn(Cc3cccnc3)c3cccc(F)c23)C2CC2)cc1=O,activity % at 10 µM,CYP3A4 [1],61%
same,inhibition at 10 µM,CYP3A4 [2],44%
same,IC50,Renin [3],0.88 nM
same,IC50,Renin [4],2 nM
same,bioavailability,[5],0%
same,Ki,[6],12000 nM
COCCCn1cc(CN(C(=O)[C@H]2CNCC[C@@H]2c2ccn(C)c(=O)c2)C2CC2)c2c(Br)cccc21,activity % at 10 µM,CYP3A4 [1],63%
same,inhibition at 10 µM,CYP3A4 [2],48%
same,IC50,Renin [3],0.07 nM
same,IC50,Renin [4],0.57 nM
same,bioavailability,[5],3%
same,Ki,[6],11000 nM
Cn1ccc([C@H]2CCNC[C@@H]2C(=O)N(Cc2c[nH]c3cccc(F)c23)C2CC2)cc1=O,activity % at 10 µM,CYP3A4 [1],74%
same,inhibition at 10 µM,CYP3A4 [2],0%
same,IC50,Renin [3],12 nM
same,IC50,Renin [4],8.4 nM
same,bioavailability,[5],0%
same,Ki,[6],> 29000 nM
COCCCn1cc(CN(C(=O)[C@H]2CNCC[C@@H]2c2ccn(C)c(=O)c2)C2CC2)c2ccccc21,Activity,Canis familiaris [7],6%
same,Activity,Canis familiaris [8],12%
same,inhibition at 10 µM,CYP3A4 [2],45%
same,IC50,Renin [3],2.3 nM
same,Activity,Canis familiaris [9],14%
same,IC50,Renin [4],5.2 nM
same,Activity,Rattus norvegicus [10],30%
same,IC50,[11],> 30000 nM
same,Activity,Rattus norvegicus [12],23%
same,bioavailability,[13],8%
same,IC50,[14],> 30000 nM
same,concentration at 1.5 h,[15],25 µM
same,concentration at 0.5 h,[16],12.7 µM
Cn1ccc([C@H]2CCNC[C@@H]2C(=O)N(Cc2cn(Cc3ccccc3)c3cccc(F)c23)C2CC2)cc1=O,activity % at 10 µM,CYP3A4 [1],19%
same,inhibition at 10 µM,CYP3A4 [2],43%
same,IC50,Renin [3],0.02 nM
same,IC50,Renin [4],0.62 nM
same,bioavailability,[5],16%
Cn1ccc([C@H]2CCNC[C@@H]2C(=O)N(Cc2cn(Cc3ccncc3)c3cccc(F)c23)C2CC2)cc1=O,activity % at 10 µM,CYP3A4 [1],44%
same,inhibition at 10 µM,CYP3A4 [2],29%
same,IC50,Renin [3],0.24 nM
same,IC50,Renin [4],0.53 nM
same,bioavailability,[5],0%
same,Ki,[6],15000 nM
COCCCc1cc(CN(C(=O)[C@H]2CNCC[C@@H]2c2ccn(C)c(=O)c2)C2CC2)cc(Br)c1C.Cl,solubility,[17],soluble
COCCCc1cc(CN(C(=O)[C@H]2CNCC[C@@H]2c2ccn(C)c(=O)c2)C2CC2)cc(Br)c1C,Activity,Canis familiaris [7],0%
same,AUC,[18],0.9 µM·h
same,Activity,Liver microsomes [19],8.3 pmolequiv
same,activity % at 10 µM,CYP3A4 [1],22%
same,AUC,[20],4.2 µM·h
same,Activity,Canis familiaris [8],4%
same,inhibition at 10 µM,CYP3A4 [2],0%
same,IC50,Renin [3],1 nM
same,half-life,[21],7.8 h
same,Vd,[22],4.5 L/kg
same,Activity,Rattus norvegicus [23],35 mmHg
same,Activity,Canis familiaris [9],5%
same,half-life,[24],13.7 h
same,clearance,[25],14 mL/min/kg
same,IC50,Renin [4],2.4 nM
same,bioavailability,[26],36%
same,Ki,[6],18000 nM
same,Activity,Rattus norvegicus [10],14%
same,IC50,Cytochrome P450 3A4 [27],20000 nM
same,Activity,Liver microsomes [28],34.5 pmolequiv
same,Vd,[29],4.8 L/kg
same,Activity,Rattus norvegicus [12],16%
same,Time,Rattus norvegicus [30],24 h
same,half-life,[31],5.2 h
same,IC50,Cytochrome P450 3A4 [32],6500 nM
same,concentration at 1.5 h,[15],9.3 µM
same,bioavailability,[33],14%
same,Vd,[34],17 L/kg
same,concentration at 0.5 h,[16],7.9 µM
same,clearance,[35],16 mL/min/kg
same,IC50,Cytochrome P450 3A4 [36],16000 nM
same,bioavailability,[37],30%
same,clearance,[38],67 mL/min/kg
same,AUC,[39],2.1 µM·h
COCCCc1cc(Cl)c(Cl)c(CN(C(=O)[C@H]2CNCC[C@@H]2c2ccn(C)c(=O)c2)C2CC2)c1,Activity,Canis familiaris [7],10%
same,activity % at 10 µM,CYP3A4 [1],53%
same,Activity,Canis familiaris [8],33%
same,inhibition at 10 µM,CYP3A4 [2],16%
same,IC50,Renin [3],0.3 nM
same,Activity,Canis familiaris [9],50%
same,IC50,Renin [4],1.3 nM
same,Ki,[6],4800 nM
same,Activity,Rattus norvegicus [10],54%
same,Activity,Rattus norvegicus [12],35%
same,concentration at 1.5 h,[15],15 µM
same,concentration at 0.5 h,[16],7.4 µM
same,bioavailability,[37],24%
